Active and inactive are the calls of the source. No cut-off for these calls is given here.

Results on 2 compounds are retold here after ChEMBL document CHEMBL1127785, “[[omega-(Heterocyclylamino)alkoxy]benzyl]-2,4-thiazolidinediones as potent antihyperglycemic agents” (1994).

For assay [1], the system named is Mus musculus. Nature of the assay: Percent reduction in area under glucose tolerance curve at 300 uM/kg dose in diet of mice. Format: functional. A digest of the protocol: (§1)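 C57 Bl/6 ob/ob mice, 9–10 weeks old at purchase, 6–8 per group, kept at 26 ± 2 °C on a 12 h light/dark cycle. Compound was mixed into powdered diet, given fresh daily for 8 days. Mice were then fasted 5 h and given oral glucose 3 g/kg. Tail blood glucose was measured at 0, 45, 90 and 135 min by hexokinase/G6PDH. Read-out is % AUC reduction vs controls (trapezoid rule), Student's t-test.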

The species named for assay [2] is Mus musculus. Nature of the assay: Antihyperglycemic potency dose producing approximately 25% reduction in area under glucose tolerance curve. Format: functional. An outline of the steps: as §1
The species entered for assay [3] is Mus musculus. Nature of the assay: No significant effect dose level on blood hemoglobin. Format: functional. An outline of the steps: (§2)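 Blood hemoglobin content was measured in C57 Bl/6 ob/ob mice after 8 days of compound given by dietary admixture. The value is the highest dose (µmol/kg of diet) with no significant reduction in blood hemoglobin.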
Assay [4] deals with Mus musculus. The assay is described as follows: Percent reduction in area under glucose tolerance curve (AUC) was determined at 3000 umol/kg dose of diet in mice. Format: functional. A digest of the protocol: as §1
A short description of assay [5]: Selectivity ratio for Antihyperglycemic potency dose and No significant effect dose. Format: functional.
For assay [6], the system named is Mus musculus. The assay is described as follows: Percent reduction in area under glucose tolerance curve (AUC) was determined at 100 umol/kg dose of diet in mice; IA = No significant activity. Format: functional, organism-based. An outline of the steps: as §1
Assay [7] has as its system Mus musculus. The assay is described as follows: Percent reduction in area under glucose tolerance curve at 100 uM/kg dose in diet of mice. Format: functional. A digest of the protocol:
as §1

Assay [8] is filed under the species Mus musculus. Nature of the assay: No significant effect dose level on blood hemoglobin. In kind it is functional. An outline of the steps:
as §2

In assay [9] the test system is Mus musculus. Nature of the assay: Percent reduction in area under glucose10 umol/kg dose of diet in mice. Format: functional. A digest of the protocol:
as §1

In assay [10] the test system is Mus musculus. The assay is described as follows: Percent reduction in area under glucose tolerance curve (AUC) was determined at 30 umol/kg dose of diet in mice. In kind it is functional. A digest of the protocol:
as §1

For assay [11], the system named is Mus musculus. Nature of the assay: Percent reduction in area under glucose tolerance curve (AUC) was determined at 3 umol/kg dose of diet in mice. In kind it is functional. An outline of the steps:
as §1

Regarding `Cc1c(C)c2c(c(C)c1O)CCC(C)(COc1ccc(CC3SC(=O)NC3=O)cc1)O2` (centres undefined) [TROGLITAZONE], the Reduction in assay [1] stood at 20%; in assay [4] it was 48%. For the same compound, the Dose was determined as 400 µM/kg in assay [2] and 600 µM/kg in [3]. For the same compound, the Selectivity ratio in [5] was 1.5. In addition, the Reduction entry in assay [6] was “inactive”.

Turning to `CN(CCOc1ccc(CC2SC(=O)NC2=O)cc1)c1ccccn1` (centres undefined) [ROSIGLITAZONE], the Reduction is 56% in [7]; 61% in assay [1]; 31% in assay [9]; 41% in assay [10]; 17% in [11]. The Dose amounted to 300 µM/kg in assay [8] and 3 µM/kg in [2]. Moreover, the Selectivity ratio in assay [5] was 100.
